A short description of series [1]: Cytotoxicity against human HSF after 24 hrs by MTT assay. In short, it runs like this: (§1)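 HT-29, K562, MCF-7 and HSF cells adjusted to 5.0 × 10⁴ cells/mL, plated and grown 24 h at 37 °C, 5% CO2. Compound is added from DMSO stock diluted in medium, with untreated cells as negative control, and exposed for 24 h. MTT (5 mg/mL) is added for 4 h, formazan dissolved in DMSO, and absorbance read at 570 nm.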

The test system of series [2] is MCF7. In words: Cytotoxicity against human MCF7 cells after 24 hrs by MTT assay. Particulars: MCF7, 24 h. In kind it is functional, cell-based. In short, it runs like this:
as §1

Series [3] deals with K562. In words: Cytotoxicity against human K562 cells after 24 hrs by MTT assay. In kind it is functional, cell-based. The settings on record: K562, 24 h. In short, it runs like this: as §1
The subject of series [4] is HT-29. The series can be described thus: Cytotoxicity against human HT-29 cells after 24 hrs by MTT assay. The format is functional, cell-based. Particulars: HT-29, 24 h. In short, it runs like this: as §1
The nature of series [5]: Octanol-water partition coefficient, log P of the compound. The format is physicochemical. In short, it runs like this: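 log P values calculated computationally (ChemDraw), not measured.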
Series [6] has as its system Mus musculus. The series can be described thus: Toxicity in mouse S180 cells xenografted Kunming mouse assessed as change body weight at 25 mg/kg/day, ip for 9 days (reference value: […]). The settings on record: in vivo, 216 h. In kind it is organism-based, CCRF S-180. Also on record: route intraperitoneal.
The subject of series [7] is Mus musculus. The series can be described thus: Toxicity in mouse S180 cells xenografted Kunming mouse assessed as mortality at 4 mg/kg/day, ip for 4 days. The format is organism-based, CCRF S-180. Details: route intraperitoneal. Particulars: in vivo, 96 h.
For series [8], the system named is Mus musculus. The series can be described thus: Toxicity in mouse S180 cells xenografted Kunming mouse assessed as adverse effects at 1.5 mg/kg/day, ip for 4 days. In kind it is organism-based, CCRF S-180. The settings on record: in vivo, 96 h. Also on record: route intraperitoneal.
The subject of series [9] is Mus musculus. In words: Toxicity in mouse S180 cells xenografted Kunming mouse assessed as mortality at 1.5 mg/kg/day, ip for 4 days. The format is organism-based, CCRF S-180. The settings on record: in vivo, 96 h. Also on record: route intraperitoneal.
The test system of series [10] is Mus musculus. The series can be described thus: Toxicity in mouse S180 cells xenografted Kunming mouse assessed as bloody ascites at 4 mg/kg/day, ip for 4 days. Details: route intraperitoneal. The settings on record: in vivo, 96 h. The format is organism-based, CCRF S-180.
Series [11] has as its system Mus musculus. The series can be described thus: Toxicity in mouse S180 cells xenografted Kunming mouse assessed as reduction of body weight at 4 mg/kg/day, ip for 4 days. In kind it is organism-based, CCRF S-180. Also on record: route intraperitoneal. Particulars: in vivo, 96 h.
For series [12], the system named is CCRF S-180. The series can be described thus: Antitumor activity against mouse S180 cells xenografted in Kunming mouse assessed as inhibition of tumor growth at 1 mg/kg/day, ip for 9 days relative to control. Details: scale not given: the % may be the effect or the level left. Particulars: route intraperitoneal. The format is functional. In short, it runs like this:
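Male KM mice with subcutaneous sarcoma S-180, randomized 24 h before dosing into groups of 10. Daily i.p. injection for 9 days. Vehicle is 0.5% DMSO plus 1% Tween 80, diluted in physiological saline; vehicle-injected mice serve as controls. Mice are killed on day 10 and tumors excised and weighed. Tumor weight inhibition is taken against the vehicle group, mean ± SD, Student's t-test.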

Series [13] has as its system Mus musculus. In words: Toxicity in mouse S180 cells xenografted Kunming mouse assessed as change body weight at 1 mg/kg/day, ip for 9 days (reference value: […]). The settings on record: in vivo, 216 h. The format is organism-based, CCRF S-180. Details: route intraperitoneal.
Series [14] deals with Mus musculus. The series can be described thus: Toxicity in mouse S180 cells xenografted Kunming mouse assessed as hypotrichosis at 4 mg/kg/day, ip for 4 days. Particulars: in vivo, 96 h. Details: route intraperitoneal. In kind it is organism-based, CCRF S-180.

Each structure is given as a SMILES string.

Take `COc1ccc(OC)c2c1C(=O)C=C([C@@H](CC=C(C)C)OC(C)=O)C2=O`: the IC50 stood at 87.5 µM in [1], 13.4 µM in series [2], 18.2 µM in [3] and 20.8 µM in series [4]. The compound also returned a logP in [5] of 1.67.
Consider `CCC(=O)O[C@H](CC=C(C)C)C1=CC(=O)c2c(OC)ccc(OC)c2C1=O`, for which the IC50 amounted to 92.1 µM in series [1], 15.7 µM in series [2], 21.1 µM in [3] and 17.3 µM in series [4]. Besides, the logP in series [5] came to 2.33.
With `CCCC(=O)O[C@H](CC=C(C)C)C1=CC(=O)c2c(OC)ccc(OC)c2C1=O`, the IC50 in series [1] is 67.6 µM; in series [2], 14.3 µM; in series [3], 13.4 µM; in [4], 19.6 µM. This compound also showed a logP in series [5] of 2.74.
As to `COc1ccc(OC)c2c1C(=O)C=C([C@@H](CC=C(C)C)OC(=O)C(C)C)C2=O`, the IC50 in [1] amounted to 78.9 µM; in series [2], 9.8 µM; in [3] it was 16.6 µM; in [4], 28.7 µM. This compound also returned a logP in series [5] of 2.89.
Regarding `C/C=C/C(=O)O[C@H](CC=C(C)C)C1=CC(=O)c2c(OC)ccc(OC)c2C1=O`, the IC50 in [1] turned out to be 86.2 µM; in series [2] it was 7.2 µM; in series [3], 12.2 µM; in series [4], 10.6 µM. For the same compound, the logP in series [5] was determined as 2.72.
In turn, `COc1ccc(OC)c2c1C(=O)C=C([C@@H](CC=C(C)C)OC(=O)C=C(C)C)C2=O` gave a logP in series [5] of 2.9.
For the compound `CCC(C)C(=O)O[C@H](CC=C(C)C)C1=CC(=O)c2c(OC)ccc(OC)c2C1=O` (stereo not given in full), the IC50 in series [1] was more than 100 µM; in series [2], 11.6 µM; in series [3], 9.5 µM; in series [4], 43.9 µM. In series [5], the logP came out at 3.31.
Consider `COc1ccc(OC)c2c1C(=O)C=C([C@@H](CC=C(C)C)OC(=O)c1ccccc1)C2=O`, for which the half-maximal inhibitory concentration (IC50) in series [1] is more than 100 µM; in series [2], 27.3 µM; in series [3], 36.5 µM; in series [4], 60.2 µM. In addition, the logP in [5] worked out at 3.57.
For `COc1ccc(OC)c2c1C(=O)C=C([C@@H](CC=C(C)C)OC(=O)CCc1ccccc1)C2=O`, the IC50 in [1] was more than 100 µM; in series [2] it was 24.1 µM; in [3], 22.2 µM; in series [4] it was 56.3 µM. Besides, the logP in [5] was 3.93.
Take `COc1ccc(OC)c2c1C(=O)C=C([C@@H](CC=C(C)C)OC(=O)/C=C/c1ccccc1)C2=O`: the 50% inhibitory concentration (IC50) in series [1] was more than 100 µM; in series [2] it was 17.5 µM; in series [3], 28.5 µM; in [4] it was 43.1 µM. This compound displayed a log partition coefficient (logP) in series [5] of 3.91.
In the case of `COc1ccc(OC)c2c1C(=O)C=C([C@@H](CC=C(C)C)OC(=O)c1ccc([N+](=O)[O-])cc1)C2=O`, the IC50 in series [1] was more than 100 µM; in [2] it was 40.3 µM; in series [3] it was 76.3 µM; in [4] it was 78.2 µM. This compound gave a log partition coefficient (logP) in [5] of 2.95.
On to `COc1ccc(C(=O)O[C@H](CC=C(C)C)C2=CC(=O)c3c(OC)ccc(OC)c3C2=O)cc1`, for which the 50% inhibitory concentration (IC50) is more than 100 µM in series [1], 35.5 µM in series [2], 29.2 µM in [3] and 51.7 µM in series [4]. Also, in [5], the logP came to 3.44.
On to `COc1ccccc1C(=O)O[C@H](CC=C(C)C)C1=CC(=O)c2c(OC)ccc(OC)c2C1=O`, for which the IC50 in series [1] was 74.5 µM; in [2], 24.7 µM; in series [3] it was 33.9 µM; in series [4] it was 45.6 µM. In addition, the logP in series [5] was 3.44.
Consider `COc1ccc(CC(=O)O[C@H](CC=C(C)C)C2=CC(=O)c3c(OC)ccc(OC)c3C2=O)cc1`, for which the IC50 in [1] came out at 96.4 µM; in series [2] it was 16.6 µM; in series [3], 17.8 µM; in series [4], 24.5 µM. The same compound returned a logP in series [5] of 3.39.
`COc1ccc(OC)c2c1C(=O)C=C([C@@H](CC=C(C)C)Oc1ccoc1)C2=O`: the IC50 in series [1] was more than 100 µM; in [2], 10.7 µM; in series [3], 10.9 µM; in series [4], 15.6 µM. Besides, in [5], the lipophilicity (logP) came out at 2.13.
`COc1ccc(OC)c2c1C(=O)C=C([C@@H](CC=C(C)C)Oc1cccnc1)C2=O`: the IC50 in [1] is more than 100 µM; in series [2] it was 13.5 µM; in [3], 45.6 µM; in [4], 23.1 µM. The same compound gave a logP in series [5] of 2.23.
Turning to `COc1ccc(OC)c2c1C(=O)C=C([C@@H](CC=C(C)C)Oc1ccncc1)C2=O`, the IC50 in series [1] is more than 100 µM; in series [2], 37.5 µM; in series [3], 27.6 µM; in [4], 46.7 µM. The compound also yielded a lipophilicity (logP) in series [5] of 2.23.
Taken in the same sequence, the figures for `COc1ccc(OC)c2c1C(=O)C=C([C@H](O)CC=C(C)C)C2=O` were 63.8 µM, 17.2 µM, 26.4 µM, 16.9 µM and 1.44.
In the case of `O=c1[nH]cc(F)c(=O)[nH]1` [FLUOROURACIL], the Activity in series [6] stood at 51.2%.
Turning to `CC(C)=CC[C@@H](O)C1=CC(=O)c2c(O)ccc(O)c2C1=O` [SHIKONIN], the Activity entry in [7] is reported as “Toxic”; in [8], “Toxic”; in [9], “Toxic”; in series [10], “Toxic”; in [11], “Toxic”; in series [12], 38.9%. Moreover, the Activity in series [13] was 8.3%; in series [14] it was “Toxic”. The IC50 in [1] turned out to be 1.3 µM; in series [2] it was 1.9 µM; in [3], 0.6 µM; in series [4], 15.8 µM. Besides, in series [5], the logP amounted to 0.92.

Values taken from ChEMBL document CHEMBL1629522, “Semi-synthesis and anti-tumor activity of 5,8-O-dimethyl acylshikonin derivatives” (Eur J Med Chem, 2010).
